Data from PMC2174336 (The Journal of Cell Biology, 2001).
Values belong to the molecule of their own block, whether it stands above or below them. Bridges are numbered along the chain shown (N, C = ends). Where no end group is shown, it is not given here.

Key:
THP-1 cells [1] = experiment: Inhibition of THP-1 cell adhesion to LLG-C4-GST or LLG-C4 substratum; assay type: cell-based
Summary of the method: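 THP-1 cells were mixed in suspension with test peptides at the indicated final concentrations, or with 2.5 mM EDTA. They were then incubated 60 min in wells coated with peptide–GST fusion. Unbound cells were removed by PBS washing and bound cells quantitated by phosphatase assay. Mean of triplicate wells; repeated in two further experiments.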

β2 integrin = experiment: LLG-C4-GST binding to integrin immunocaptured with β2 subunit antibody 2E7; settings: β2 subunit antibody 2E7 used for immunocapture
Summary of the method: (§1)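 Integrins from buffy-coat lysate in 1% octylglucoside/1 mM MnCl2/TBS were captured for 2 h at 4°C on wells coated with subunit antibodies (MEM170, OKM1 or 2E7), then washed five times. Peptide–GST fusion or GST (10 μg/ml; 2 μg/well per legend) bound 1 h in 25 mM octylglucoside/TBS/1 mM MnCl2, ± EDTA. Detection by Eu3+-chelate-labelled anti-GST antibody fluorescence. Repeated three times.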

[2] = tested on: αXβ2 integrin–transfected L cells; experiment: Binding of αXβ2 integrin-transfected L cells to LLG-C4-GST; assay type: cell-based, mouse; settings: three experiments in triplicate wells
Summary of the method: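 αXβ2-transfected mouse L cells were incubated in wells coated with peptide–GST fusion or GST (2 μg/well, BSA-blocked), 60 min at 37°C, 10^5 cells/well. The β2-blocking antibody 7E4 or EDTA served as competitors. After PBS washing, bound cells were read by phosphatase assay and given as percentage adhesion. Triplicate wells; three experiments.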

αM subunit I domain = experiment: LLG-C4-GST binding to purified αM subunit I domain; settings: LLG-C4-GST 10 μg/ml; for inhibition of LLG-C4-GST binding to the I domain: peptide 100 μM, triplicate wells
Summary of the method: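 The αM I domain was expressed as a GST fusion in E. coli, purified on glutathione beads and released by thrombin cleavage; it was then coated on wells. Peptide–GST fusion or GST at the indicated concentrations (10 μg/ml in methods) was incubated 1 h in 25 mM octylglucoside/TBS/1 mM MnCl2. Bound protein was detected with Eu3+-labelled anti-GST antibodies. Triplicate wells, three experiments.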

αMβ2 integrin [3] = experiment: LLG-C4-GST binding to immunocaptured αMβ2 integrin; settings: integrin immunocaptured with MEM170 or OKM1
Summary of the method: as §1

T cells = experiment: T cell binding to TNF-α-stimulated Eahy926 endothelial cell monolayer; assay type: cell-based; settings: peptide 50 μM; 45 min; phosphatase assay; triplicate wells
Summary of the method: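 Eahy926 endothelial cells were seeded at 5×10^4/well, grown 3 d, then stimulated 16 h with TNF-α (10 ng/ml). Blood T cells were isolated by Ficoll-Hypaque and nylon wool. T cells (1.5×10^5/well) were bound 30 min at 4°C then 15 min at 37°C, with test or control peptide at 50 μM. Unbound cells were removed by immersing the plate in PBS. Phosphatase assay; triplicate wells.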

THP-1 cells [4] = experiment: THP-1 adhesion to A2 domain-deleted von Willebrand factor; assay type: cell-based; settings: phosphatase assay; triplicate wells
Summary of the method: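 Wild-type or A2-domain-deleted recombinant von Willebrand factor was captured on wells coated with anti-von Willebrand factor antibody D′-D3. THP-1 cells were incubated with competitor peptides at the stated concentrations. Bound cells were read by phosphatase assay, expressed relative to wild-type von Willebrand factor binding (100%). Triplicate wells; similar in two further experiments.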

THP-1 cells [5] = experiment: THP-1 cell adhesion to von Willebrand factor; assay type: cell-based; settings: data not shown
Summary of the method: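 THP-1 cells were incubated 60 min at 37°C in wells coated with von Willebrand factor or fibronectin (2 μg per well, BSA-blocked), with test peptides at the indicated concentrations. Unbound cells were washed off with PBS and bound cells read by phosphatase assay. Triplicate wells.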

THP-1 cells [6] = experiment: THP-1 cell adhesion to immobilized peptides or GST fusion proteins; assay type: cell-based; settings: 60 min; for THP-1 cell binding to substance coated on microtiter wells: phorbol ester–activated THP-1 cells, phosphatase assay
Summary of the method: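 Proteins or synthetic peptides coated at 2 μg per well in TBS unless indicated; polymerised peptide made with 0.25% final glutaraldehyde. Wells blocked with 5% BSA and washed with PBS. Cells were preactivated for 30 min at room temperature in serum-free medium with 50 nM phorbol dibutyrate or 200 μM activating peptide. Then 10^5 cells/well were incubated 60 min at 37°C. Bound cells were read by cellular phosphatase assay.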

Jurkat cells = experiment: Jurkat cell adhesion to ICAM-1-Fc; assay type: cell-based
THP-1 cells [7] = experiment: THP-1 cell migration on fibrinogen-coated Transwell filters; assay type: cell-based; settings: 200 μM; 8-μm Transwell; 10% serum; 18 h; n = 6
Summary of the method: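 Both faces of 8-μm-pore Transwell filters were coated with fibrinogen or peptide–GST fusion (40 μg/ml; GST control) and blocked with 5% BSA. THP-1 cells (5×10^4) were placed in the upper chamber in 10% serum medium, ± test peptides at 200 μM; the lower chamber held the same medium. After 18 h at 37°C, filters were methanol-fixed and stained with 0.1% toluidine blue. Cells on the lower surface were counted microscopically.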

αMβ2 integrin [8] = experiment: Phage binding to purified αMβ2 integrin; settings: phage-displayed peptide; data not shown
[9] = target: β2 integrins of THP-1 cells (adhesion to LLG-C4 substrata)
[10] = target: β2 integrins of THP-1 cells (adhesion to LLG-C4 substrata); remark: listed apart in the source

Molecule: ACDCRGDCFCG (also: bicyclic or more (positions not given here)) [RGD-4C]
effect on T cell binding to TNF-α–stimulated endothelial cells (T cells): no effect
effect on THP-1 adhesion to the A2-deleted von Willebrand factor (THP-1 cells [4]): blocked

Molecule: CAAGC (disulfide)
competition of THP-1 cell adhesion on LLG-C4-GST (in words) (THP-1 cells [1]; LLG-C4-GST substratum): only a weak competitor

Molecule: CLLGC (disulfide)
concentrations at which THP-1 cell adhesion on LLG-C4-GST was readily inhibited (THP-1 cells [1]; LLG-C4-GST substratum, phosphatase assay): ≥ 1 mM
inhibition of THP-1 binding to von Willebrand factor at 500 μM (THP-1 cells [5]): inhibited

Molecule: CPCFLLGCC (also: bicyclic or more (positions not given here)) [C(1-9;3-8)]
fold less active than C(1-8;3-9), THP-1 cell adhesion on LLG-C4-GST (THP-1 cells [1]; relative to C(1-8;3-9)): 20 fold
THP-1 cell binding to peptide cross-linked with glutaraldehyde (THP-1 cells [6]; peptide coated in presence of glutaraldehyde, 10^5 cells per well): inactive even after the cross-linking
THP-1 cell binding to substance coated on microtiter wells (THP-1 cells [6]): failed to bind
inhibition of Jurkat cell adhesion to ICAM-1-Fc (in words) (Jurkat cells): severalfold less active and had hardly any effect
effect on THP-1 cell migration on fibrinogen (THP-1 cells [7]): inhibited only partially

Molecule: CPCFLLGCC (disulfide 1-8, 3-9) [C(1-8;3-9) peptide]
IC50 of inhibition of THP-1 cell adhesion on LLG-C4-GST (blocks m22 with m1) [9]: 20 µM

Molecule: CLLGC (also: cyclic, type of ring not given here) [CLLGC peptide]
inhibition of THP-1 cell adhesion on LLG-C4-GST (blocks m22 with m1) [10]: > 1 mM

Further lines, with some results ahead:

effect of EDTA on LLG-C4-GST binding to integrin captured with 2E7 (β2 integrin): only partially inhibited
effect of EDTA on LLG-C4-GST binding to the I domain (αM subunit I domain; EDTA 2.5 mM): blocked the binding
effect of EDTA on LLG-C4-GST binding to αMβ2 integrin (αMβ2 integrin [3]): inhibited the binding
Molecule: O=C(O)CN(CCN(CC(=O)O)CC(=O)O)CC(=O)O [EDTA]
effect of EDTA on THP-1 binding to LLG-C4-GST (THP-1 cells [1]; EDTA 2.5 mM, phorbol ester–activated cells): abolished the binding
binding of αXβ2-transfected L cells to LLG-C4-GST, effect of competitor [2]: inhibited

affinity to αMβ2 in phage-binding experiments in comparison to the other clones (αMβ2 integrin [8]): higher affinity
Molecule: CPCFLLGCC (also: bicyclic or more (positions not given here)) [LLG-C4]
THP-1 cell binding to substance coated on microtiter wells (THP-1 cells [6]): bound strongly

inhibition of LLG-C4-GST binding to the I domain (αM subunit I domain): blocked
Molecule: CPCFLLGCC [LLG-C4 (1)]

inhibition of LLG-C4-GST binding to the I domain (αM subunit I domain): did not inhibit
Molecule: CPCFLLGCC [LLG-C4 (2)]
